Values after ≈ are worked out from the molar mass of the structure shown.
Legend:
Escherichia coli [1] = assay: Antibacterial activity against Escherichia coli ATCC 25922 after 24 hrs; type: functional; details: ATCC 25922, 24 h
Method in brief: (§1)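 Broth microdilution. Mid-log bacteria in MHB at a final (0.5−1) × 10^5 CFU/mL were mixed with equal volumes of peptide serially diluted in 0.2% BSA. Plates were incubated 24 h at 37 °C and read at A492. MIC is the lowest concentration inhibiting 95% of growth. Each test was repeated at least 3 times.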

Escherichia coli [2] = assay: Antibacterial activity against Escherichia coli 1005 after 24 hrs; type: functional; details: Escherichia coli, 1005, 24 h; method in brief: as §1
Salmonella typhimurium [3] = assay: Antibacterial activity against Salmonella typhimurium ATCC 14028 after 24 hrs; type: functional, Salmonella enterica subsp. enterica serovar Typhimurium; details: Salmonella enterica, ATCC 14028, 24 h; method in brief: as §1
[4] = Antibacterial activity against Salmonella pullorum ATCC 7913 after 24 hrs; type: functional, Salmonella enterica subsp. enterica serovar Pullorum; details: Salmonella enterica, ATCC 7913, 24 h; method in brief: as §1
Staphylococcus aureus [5] = assay: Antibacterial activity against methicillin-resistant Staphylococcus aureus ATCC 4330 after 24 hrs; type: functional; details: ATCC 4330, 24 h
Method in brief: (§2)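 Modified NCCLS broth microdilution. Mid-log bacteria at (0.5−1) × 10^5 CFU/mL in MHB were mixed 1:1 with peptide serially diluted in 0.2% BSA and incubated 24 h at 37 °C. Absorbance was read at 492 nm; MIC is the lowest concentration inhibiting 95% of growth. At least 3 repeats.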

Staphylococcus aureus [6] = assay: Antibacterial activity against Staphylococcus aureus ATCC 25923 after 24 hrs; type: functional; details: ATCC 25923, 24 h; method in brief: as §2
Salmonella typhimurium [7] = assay: Bactericidal activity against Salmonella typhimurium ATCC 14028; type: functional, Salmonella enterica subsp. enterica serovar Typhimurium; details: Salmonella enterica, read-out: MBC99.9
Method in brief: (§3)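 Wells from the 24 h, 37 °C MHB microdilution plates (bacteria at a final (0.5−1) × 10^5 CFU/mL; peptide diluted in 0.2% BSA) were plated on agar and incubated overnight. MBC is the lowest concentration killing >99.9% of cells. Each test was reproduced at least 3 times.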

[8] = Bactericidal activity against Salmonella pullorum ATCC 7913; type: functional, Salmonella enterica subsp. enterica serovar Pullorum; details: Salmonella enterica, read-out: MBC99.9; method in brief: as §3
Staphylococcus aureus [9] = assay: Bactericidal activity against Staphylococcus aureus ATCC 29213; type: functional; details: read-out: MBC99.9; method in brief: as §3
Staphylococcus aureus [10] = assay: Bactericidal activity against methicillin-resistant Staphylococcus aureus ATCC 4330; type: functional; details: read-out: MBC99.9
Method in brief: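 Bacteria at (0.5−1) × 10^5 CFU/mL in MHB were exposed to serially diluted peptide (0.2% BSA) for 24 h at 37 °C, then 50 μL aliquots were plated on agar overnight. MBC is the lowest concentration killing >99.9% of cells. At least 3 repeats.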

Candida albicans [11] = assay: Antifungal activity against Candida albicans SP3903 after 48 hrs by broth microdilution method; type: functional; details: SP3903, 48 h
Method in brief: (§4)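 Modified CLSI M27-A2 broth microdilution. Yeast at (0.5−1) × 10^3 CFU/mL in MOPS-buffered RPMI 1640 was mixed 1:1 with peptide serially diluted in 0.2% BSA and incubated 48 h at 28 °C. Absorbance was read at 492 nm; MIC is the lowest concentration inhibiting 95% of growth. Triplicate, three biological replicates.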

Candida albicans [12] = assay: Antifungal activity against Candida albicans SP3902 after 48 hrs by broth microdilution method; type: functional; details: SP3902, 48 h; method in brief: as §4
Candida albicans [13] = assay: Antifungal activity against Candida albicans isolated from alveolar fluid after 48 hrs by broth microdilution method; type: functional; method in brief: as §4
Candida albicans [14] = assay: Antifungal activity against fluconazole-resistant Candida albicans 56452 after 48 hrs by broth microdilution method; type: functional; details: Candida albicans, 56452, 48 h; method in brief: as §4
Pichia kudriavzevii [15] = assay: Antifungal activity against Candida krusei cgmcc 2.1857 after 48 hrs by broth microdilution method; type: functional; details: cgmcc 2.1857, 48 h
Method in brief: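 Modified CLSI M27-A2 broth microdilution. Yeast were suspended in MOPS-buffered RPMI 1640 at a final (0.5−1) × 10^3 CFU/mL and mixed 1:1 with peptide serially diluted in 0.2% BSA. Plates were incubated 48 h at 28 °C and read at A492. MIC is the lowest concentration giving 95% inhibition. Run in triplicate with three biological replicates.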

Candida albicans [16] = assay: Fungicidal activity against Candida albicans cgmcc 2.2086 after 96 hrs; type: functional; details: cgmcc 2.2086, 96 h, read-out: MFC99.9
Method in brief: (§5)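 After the 48 h, 28 °C broth microdilution in MOPS-buffered RPMI 1640 (inoculum (0.5−1) × 10^3 CFU/mL), 50 μL from each well was plated on YM agar for a further 48 h at 28 °C. MFC is the lowest concentration killing at least 99.9% of cells. Triplicate, three biological replicates.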

Candida albicans [17] = assay: Fungicidal activity against Candida albicans SP3903 after 96 hrs; type: functional; details: SP3903, 96 h, read-out: MFC99.9; method in brief: as §5
Candida albicans [18] = assay: Fungicidal activity against Candida albicans isolated from alveolar fluid after 96 hrs; type: functional; details: read-out: MFC99.9; method in brief: as §5
Candida albicans [19] = assay: Fungicidal activity against fluconazole-resistant Candida albicans 56452 after 96 hrs; type: functional; details: Candida albicans, 56452, 96 h; read-out: MFC99.9; method in brief: as §5
Candida albicans [20] = assay: Fungicidal activity against Candida albicans 14936 after 96 hrs; type: functional; details: Candida albicans, 14936, 96 h; read-out: MFC99.9; method in brief: as §5
Candida tropicalis = assay: Fungicidal activity against Candida tropicalis cgmcc 2.1975 after 96 hrs; type: functional; details: cgmcc 2.1975, 96 h, read-out: MFC99.9
Method in brief: (§6)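 Wells from the 48 h, 28 °C RPMI 1640/MOPS microdilution plates were plated on YM agar and incubated a further 48 h at 28 °C. MFC is the lowest concentration killing at least 99.9% of cells. Run in triplicate with three biological replicates.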

Pichia kudriavzevii [21] = assay: Fungicidal activity against Candida krusei cgmcc 2.1857 after 96 hrs; type: functional; details: cgmcc 2.1857, 96 h, read-out: MFC99.9; method in brief: as §6
Escherichia coli [22] = assay: Antibacterial activity against Escherichia coli ATCC 25922 after 18 hrs in presence of NaCl by broth dilution method; type: functional; details: ATCC 25922, 18 h
Escherichia coli [23] = assay: Antibacterial activity against Escherichia coli ATCC 25922 after 18 hrs in presence of NH4Cl by broth dilution method; type: functional; details: ATCC 25922, 18 h
Candida albicans [24] = assay: Antifungal activity against Candida albicans cgmcc 2.2086 in presence of NH4Cl by broth dilution method; type: functional
Candida albicans [25] = assay: Antifungal activity against Candida albicans cgmcc 2.2086 in presence of MgCl2 by broth dilution method; type: functional
Candida albicans [26] = assay: Antifungal activity against Candida albicans cgmcc 2.2086 in presence of CaCl2 by broth dilution method; type: functional
Candida albicans [27] = assay: Antifungal activity against Candida albicans cgmcc 2.2086 in presence of ZnCl2 by broth dilution method; type: functional
Candida albicans [28] = assay: Antifungal activity against Candida albicans cgmcc 2.2086 in presence of FeCl3 by broth dilution method; type: functional
Candida albicans [29] = assay: Antifungal activity against Candida albicans 58288 after 48 hrs by broth microdilution method; type: functional; details: Candida albicans, 58288, 48 h; method in brief: as §4

| Compound | MIC95 (Escherichia coli [1]) | MIC95 (Escherichia coli [2]) | MIC95 (Salmonella typhimurium [3]) | MIC95 [4] | MIC95 (Staphylococcus aureus [5]) | MIC95 (Staphylococcus aureus [6]) | MBC (Salmonella typhimurium [7]) | MBC [8] | MBC (Staphylococcus aureus [9]) | MBC (Staphylococcus aureus [10]) | MIC95 (Candida albicans [11]) | MIC95 (Candida albicans [12]) | MIC95 (Candida albicans [13]) | MIC95 (Candida albicans [14]) | MIC95 (Pichia kudriavzevii [15]) | MFC (Candida albicans [16]) | MFC (Candida albicans [17]) | MFC (Candida albicans [18]) | MFC (Candida albicans [19]) | MFC (Candida albicans [20]) | also measured |
| --- | --- | --- | --- | --- | --- | --- | --- | --- | --- | --- | --- | --- | --- | --- | --- | --- | --- | --- | --- | --- | --- |
| H-WWRRWRRWW-NH2 | 8 µM | 4 µM | 8 µM | 8 µM | 4 µM | 4 µM | 16 µM | 16 µM | 16 µM | 4 µM | 4 µM | 8 µM | 8 µM | 8 µM | 4 µM | 16 µM | 4 µM | 16 µM | 8 µM | 8 µM | MFC (Candida tropicalis): 8 µM; MFC (Pichia kudriavzevii [21]): 4 µM; MIC (Escherichia coli [22]): 8 µM; MIC (Escherichia coli [23]): 8 µM; MIC (Candida albicans [24]): 8 µM; MIC (Candida albicans [25]): 8 µM; MIC (Candida albicans [26]): 16 µM; MIC (Candida albicans [27]): 8 µM; MIC (Candida albicans [28]): 8 µM; MIC95 (Candida albicans [29]): 8 µM |
| H-RWWRRWRRWWR-NH2 | 16 µM | 8 µM | 8 µM | 4 µM | 4 µM | 8 µM | 32 µM | 8 µM | 8 µM | 8 µM | 2 µM | 4 µM | 4 µM | 8 µM | 2 µM | 8 µM | 2 µM | 8 µM | 8 µM | 4 µM | MFC (Candida tropicalis): 4 µM; MFC (Pichia kudriavzevii [21]): 4 µM; MIC (Escherichia coli [22]): 16 µM; MIC (Escherichia coli [23]): 16 µM; MIC (Candida albicans [24]): 4 µM; MIC (Candida albicans [25]): 8 µM; MIC (Candida albicans [26]): 8 µM; MIC (Candida albicans [27]): 4 µM; MIC (Candida albicans [28]): 4 µM; MIC95 (Candida albicans [29]): 2 µM |
| CC[C@H](C)[C@H](NC(=O)CN)C(=O)NCC(=O)N[C@@H](C)C(=O)N[C@H](C(=O)N[C@@H](CC(C)C)C(=O)N[C@@H](CCCCN)C(=O)N[C@H](C(=O)N[C@@H](CC(C)C)C(=O)N[C@H](C(=O)N[C@H](C(=O)NCC(=O)N[C@@H](CC(C)C)C(=O)N1CCC[C@H]1C(=O)N[C@@H](C)C(=O)N[C@@H](CC(C)C)C(=O)N[C@H](C(=O)N[C@@H](CO)C(=O)N[C@@H](Cc1c[nH]c2ccccc12)C(=O)N[C@H](C(=O)N[C@@H](CCCCN)C(=O)N[C@@H](CCCNC(=N)N)C(=O)N[C@@H](CCCCN)C(=O)N[C@@H](CCCNC(=N)N)C(=O)N[C@@H](CCC(N)=O)C(=O)N[C@@H](CCC(N)=O)C(N)=O)[C@@H](C)CC)[C@@H](C)CC)[C@@H](C)O)[C@@H](C)O)C(C)C)C(C)C [MELITTIN] | 2 µM (≈ 5.69 µg/mL) | 2 µM (≈ 5.69 µg/mL) | 1 µM (≈ 2.85 µg/mL) | 2 µM (≈ 5.69 µg/mL) | 1 µM (≈ 2.85 µg/mL) | 4 µM (≈ 11.4 µg/mL) | 2 µM (≈ 5.69 µg/mL) | 2 µM (≈ 5.69 µg/mL) | 8 µM (≈ 22.8 µg/mL) | 1 µM (≈ 2.85 µg/mL) | 4 µM (≈ 11.4 µg/mL) | 2 µM (≈ 5.69 µg/mL) | 4 µM (≈ 11.4 µg/mL) | 8 µM (≈ 22.8 µg/mL) | 2 µM (≈ 5.69 µg/mL) | 8 µM (≈ 22.8 µg/mL) | 4 µM (≈ 11.4 µg/mL) | 4 µM (≈ 11.4 µg/mL) | 8 µM (≈ 22.8 µg/mL) | 8 µM (≈ 22.8 µg/mL) | MFC (Candida tropicalis): 8 µM (≈ 22.8 µg/mL); MFC (Pichia kudriavzevii [21]): 4 µM (≈ 11.4 µg/mL); MIC (Candida albicans [24]): 4 µM; MIC (Candida albicans [25]): 4 µM; MIC (Candida albicans [26]): 8 µM; MIC (Candida albicans [27]): 4 µM; MIC (Candida albicans [28]): 4 µM; MIC95 (Candida albicans [29]): 4 µM (≈ 11.4 µg/mL) |
